Experiments:
Protease [1] = target: T1, Protease (Human immunodeficiency virus 1, UniProt Q9YQ12); assay: Inhibition of Human immunodeficiency virus 1 protease using Abz-Thr-Ile-Nle-Phe(p-NO2)-Gln-Arg-NH2 as substrate by fluorescence analysis
Outline: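 Recombinant wild-type HIV-1 PR with fluorogenic substrate Abz-NF*-6, run at pH 5.5. […] 1.2 nM PR needed to detect activity. Active enzyme concentration set by titration with ritonavir and nelfinavir. The IC50 measurability limit is one-half of the active enzyme concentration.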

[2] = tested on: Human immunodeficiency virus 1; assay: Antiviral activity against Human immunodeficiency virus 1 3B infected in human MT2 cells assessed as survival of virus infected cells at 5 nM after 72 to 96 hrs by MTT assay; assay type: functional
Outline: (§1)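 HIV-1 IIIB from supernatants of chronically infected H9/HTLV IIIB cells; stock characterized by p24, RT activity and infectivity (2 × 10⁶ infectious virions/mL). MT-2 cells in RPMI 1640 + 10% FCS, infected at MOI 0,1 and incubated with inhibitor for 72−96 h. Microtiter infection assay, MTT uptake read at 540 nm, expressed as % survival of virus-infected cells.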

MT2 [3] = assay: (§2) Cytotoxicity against human MT2 cells after 96 hrs by MTT assay; assay type: cell-based; conditions: mt2, 96 h
Outline: (§3)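 MT-2 cells grown in RPMI 1640 with 10% fetal calf serum and exposed to inhibitor for 72 or 96 h. MTT uptake read-out. CC50 is derived from % cell survival. MNC is the highest concentration that alters neither monolayer morphology nor survival rate. Six to eight parallels per experiment, each experiment run in triplicate.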

[4] = as §2; assay type: cell-based; conditions: MT2 cells; outline: as §3
Protease [5] = target: T1, Protease; assay: Inhibition of HIV1 3B protease activity in human H9 cells using Abz-Thr-Ile-Nle-Phe(p-NO2)-Gln-Arg-NH2 as substrate after 40 mins by spectrophotometric analysis; assay type: cell-based
MT2 [6] = assay: (§4) Cytotoxicity against human MT2 cells assessed as maximum non-toxic concentration after 96 hrs by MTT assay; assay type: cell-based; conditions: mt2, 96 h; outline: as §3
[7] = as §4; assay type: cell-based; conditions: MT2 cells, read-out: MNCC; outline: as §3
MT2 [8] = assay: (§5) Cytotoxicity against human MT2 cells assessed as maximum non-toxic concentration after 72 hrs by MTT assay; assay type: cell-based; conditions: mt2, 72 h; outline: as §3
[9] = as §5; assay type: cell-based; conditions: MT2 cells, read-out: MNCC; outline: as §3
[10] = tested on: Human immunodeficiency virus 1; assay: Antiviral activity against Human immunodeficiency virus 1 3B infected in human MT2 cells assessed as inhibition of reverse transcriptase activity at 10 nM after 72 to 96 hrs by MTT assay relative to untreated control; assay type: functional; set-up: scale not given: the % may be the effect or the level left
[11] = tested on: Human immunodeficiency virus 1; assay: Antiviral activity against Human immunodeficiency virus 1 3B infected in human MT2 cells assessed as survival of virus infected cells at 10 nM after 72 to 96 hrs by MTT assay; assay type: functional; outline: as §1
[12] = Ratio of CC50 for human MT2 cells after 96 hrs to CC50 for human MT2 cells after 72 hrs; assay type: cell-based
MT2 [13] = assay: (§6) Cytotoxicity against human MT2 cells after 72 hrs by MTT assay; assay type: cell-based; conditions: mt2, 72 h; outline: as §3
[14] = as §6; assay type: cell-based; conditions: MT2 cells; outline: as §3
MT2 [15] = assay: Ratio of MNC for human MT2 cells after 96 hrs to MNC for human MT2 cells after 72 hrs; assay type: ADME, cell-based
[16] = tested on: Human immunodeficiency virus 1; assay: Antiviral activity against Human immunodeficiency virus 1 3B infected in human MT2 cells assessed as inhibition of reverse transcriptase activity at 5 nM after 72 to 96 hrs by MTT assay relative to untreated control; assay type: functional; set-up: scale not given: the % may be the effect or the level left
[17] = tested on: Human immunodeficiency virus 1; assay: Antiviral activity against Human immunodeficiency virus 1 3B infected in human MT2 cells assessed as inhibition of reverse transcriptase activity at 0.000001 nM after 72 to 96 hrs by MTT assay relative to untreated control; assay type: functional; set-up: scale not given: the % may be the effect or the level left
[18] = tested on: Human immunodeficiency virus 1; assay: Antiviral activity against Human immunodeficiency virus 1 3B infected in human MT2 cells assessed as inhibition of reverse transcriptase activity at 0.00001 nM after 72 to 96 hrs by MTT assay relative to untreated control; assay type: functional; set-up: scale not given: the % may be the effect or the level left
[19] = tested on: Human immunodeficiency virus 1; assay: Antiviral activity against Human immunodeficiency virus 1 3B infected in human MT2 cells assessed as survival of virus infected cells at 0.0001 nM after 72 to 96 hrs by MTT assay; assay type: functional; outline: as §1
[20] = tested on: Human immunodeficiency virus 1; assay: Antiviral activity against Human immunodeficiency virus 1 3B infected in human MT2 cells assessed as inhibition of reverse transcriptase activity at 0.0000001 nM after 72 to 96 hrs by MTT assay relative to untreated control; assay type: functional; set-up: scale not given: the % may be the effect or the level left
[21] = tested on: Human immunodeficiency virus 1; assay: Antiviral activity against Human immunodeficiency virus 1 3B infected in human MT2 cells assessed as inhibition of reverse transcriptase activity at 0.0001 nM after 72 to 96 hrs by MTT assay relative to untreated control; assay type: functional; set-up: scale not given: the % may be the effect or the level left
[22] = tested on: Human immunodeficiency virus 1; assay: Antiviral activity against Human immunodeficiency virus 1 3B infected in human MT2 cells assessed as survival of virus infected cells at 0.0000001 nM after 72 to 96 hrs by MTT assay; assay type: functional; outline: as §1
[23] = tested on: Human immunodeficiency virus 1; assay: Antiviral activity against Human immunodeficiency virus 1 3B infected in human MT2 cells assessed as inhibition of reverse transcriptase activity at 0.001 nM after 72 to 96 hrs by MTT assay relative to untreated control; assay type: functional; set-up: scale not given: the % may be the effect or the level left
[24] = tested on: Human immunodeficiency virus 1; assay: Antiviral activity against Human immunodeficiency virus 1 3B infected in human MT2 cells assessed as inhibition of reverse transcriptase activity at 0.1 nM after 72 to 96 hrs by MTT assay relative to untreated control; assay type: functional; set-up: scale not given: the % may be the effect or the level left
[25] = tested on: Human immunodeficiency virus 1; assay: Antiviral activity against Human immunodeficiency virus 1 3B infected in human MT2 cells assessed as survival of virus infected cells at 0.1 nM after 72 to 96 hrs by MTT assay; assay type: functional; outline: as §1
[26] = tested on: Human immunodeficiency virus 1; assay: Antiviral activity against Human immunodeficiency virus 1 3B infected in human MT2 cells assessed as survival of virus infected cells at 0.00001 nM after 72 to 96 hrs by MTT assay; assay type: functional; outline: as §1
[27] = tested on: Human immunodeficiency virus 1; assay: Antiviral activity against Human immunodeficiency virus 1 3B infected in human MT2 cells assessed as survival of virus infected cells at 0.001 nM after 72 to 96 hrs by MTT assay; assay type: functional; outline: as §1
[28] = tested on: Human immunodeficiency virus 1; assay: Antiviral activity against Human immunodeficiency virus 1 3B infected in human MT2 cells assessed as survival of virus infected cells at 0.000001 nM after 72 to 96 hrs by MTT assay; assay type: functional; outline: as §1

T1 sequence (Q9YQ12 whole entry): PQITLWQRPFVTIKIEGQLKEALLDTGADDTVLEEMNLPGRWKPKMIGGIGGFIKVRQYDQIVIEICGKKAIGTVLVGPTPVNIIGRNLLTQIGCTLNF

CC(=O)N[C@@H](Cc1c[nH]c2ccccc12)C(=O)N[C@H](C(=O)N[C@@H](Cc1ccccc1)[C@H](O)[C@@H](O)[C@@H]1CCCN1C(=O)[C@@H](NC(=O)[C@H](Cc1c[nH]c2ccccc12)NC(C)=O)C(C)C)C(C)C
IC50 (Protease [1]): < 0.0006 µM | survival at 0.005 µM [2]: > 90% | Activity (MT2 [3]): Dose-dependent effect | CC50 at 96 h [4]: 0.5 µM | IC50 (Protease [5]): 5 nM | Activity (MT2 [6]): Dose-dependent effect | MNTC at 96 h [7]: 0.3 nM | Activity (MT2 [8]): Dose-dependent effect | MNTC at 72 h [9]: 10 nM | Activity [10]: 24% | survival at 0.01 µM [11]: > 90% | selectivity ratio [12]: 5000 | Activity (MT2 [13]): Dose-dependent effect | CC50 at 72 h [14]: 2500 µM | Ratio (MT2 [15]): 33 | Activity [16]: 50%

Cc1cccc(C)c1OCC(=O)N[C@@H](Cc1ccccc1)[C@@H](O)[C@H](O)[C@H]1CCCN1C(=O)COc1c(C)cccc1C
IC50 (Protease [1]): 3.3 µM

CC[C@H](C)[C@H](NC(=O)[C@@H](NC(C)=O)C(C)C)C(=O)N1CCC[C@H]1[C@H](O)[C@@H](O)[C@H](Cc1ccccc1)NC(=O)[C@H](CC(N)=O)NC(=O)[C@H](CC(C)C)NC(=O)[C@H](CO)NC(C)=O
IC50 (Protease [1]): 0.0006 µM

CC(=O)N[C@@H](Cc1c[nH]c2ccccc12)C(=O)N[C@H](C(=O)N[C@@H](Cc1ccccc1)[C@H](O)[C@@H](O)[C@@H]1CCCCN1C(=O)[C@@H](NC(=O)[C@H](Cc1c[nH]c2ccccc12)NC(C)=O)C(C)C)C(C)C
IC50 (Protease [1]): 0.0018 µM

CC(=O)N[C@@H](Cc1c[nH]c2ccccc12)C(=O)N[C@H](C(=O)N1CCC[C@H]1[C@H](O)[C@@H](O)[C@H](Cc1ccccc1)NC(=O)COc1c(C)cccc1C)C(C)C
IC50 (Protease [1]): 0.075 µM

O=C(COc1ccccc1)N[C@@H](Cc1ccccc1)[C@H](O)[C@@H](O)[C@@H]1CCCN1C(=O)COc1ccccc1
IC50 (Protease [1]): 0.614 µM

CC[C@H](NC(=O)COc1ccccc1C)[C@H](O)[C@@H](O)[C@@H]1CCCN1C(=O)COc1ccccc1C
IC50 (Protease [1]): 0.655 µM

Cc1cccc(C)c1OCC(=O)N[C@@H](Cc1ccccc1)[C@H](O)[C@@H](O)[C@@H]1CCCN1C(=O)COc1ccccc1
IC50 (Protease [1]): 0.085 µM

Cc1cccc(C)c1OCC(=O)N[C@@H](Cc1ccccc1)[C@H](O)[C@@H](O)[C@@H]1CCCN1C(=O)COc1c(C)cccc1C
Activity [17]: 28% | IC50 (Protease [1]): 0.0096 µM | Activity [18]: 29% | survival at 100 fM [19]: 87% | Activity [20]: 26% | Activity (MT2 [3]): Dose-dependent effect | CC50 at 96 h [4]: 1000 µM | Activity [21]: 26% | survival at 1e-10 µM [22]: > 90% | Activity [23]: 25% | IC50 (Protease [5]): 0.0015 nM | Activity [24]: 24% | survival at 0.0001 µM [25]: 78% | Activity (MT2 [6]): Dose-dependent effect | MNTC at 96 h [7]: 0.1 nM | Activity (MT2 [8]): Dose-dependent effect | MNTC at 72 h [9]: 0.1 nM | survival at 10 fM [26]: 90% | Activity (MT2 [13]): Dose-dependent effect | CC50 at 72 h [14]: 300 µM | survival at 1 pM [27]: 80% | survival at 1 fM [28]: > 90%

Cc1cccc(C)c1OCC(=O)N[C@@H](Cc1ccccc1)[C@H](O)[C@@H](O)[C@@H]1CCCCN1C(=O)COc1c(C)cccc1C
IC50 (Protease [1]): 0.175 µM

CC(=O)c1ccc(OCC(=O)N[C@@H](Cc2ccccc2)[C@H](O)[C@@H](O)[C@@H]2CCCN2C(=O)COc2ccc(C(C)=O)cc2)cc1
IC50 (Protease [1]): 116 µM

Cc1cccc(C)c1OCC(=O)N1CCC[C@H]1[C@H](O)[C@@H](O)[C@@H]1CCCN1C(=O)COc1c(C)cccc1C
IC50 (Protease [1]): 290 µM

CC(=O)N[C@@H](Cc1c[nH]c2ccccc12)C(=O)N[C@H](C(=O)N[C@@H](Cc1ccccc1)[C@H](O)[C@@H](O)[C@H](Cc1ccccc1)NC(=O)[C@@H](NC(=O)[C@H](Cc1c[nH]c2ccccc12)NC(C)=O)C(C)C)C(C)C
IC50 (Protease [1]): 0.006 µM

Cc1cccc(C)c1OCC(=O)N[C@@H](Cc1ccccc1)[C@H](O)[C@@H](O)[C@H](Cc1ccccc1)NC(=O)COc1c(C)cccc1C
IC50 (Protease [1]): 0.028 µM
